Measurements as given in ChEMBL document CHEMBL4513216, “Probing the Open Global Health Chemical Diversity Library for Multistage-Active Starting Points for Next-Generation Antimalarials” (ACS Infect Dis, 2020).

Assay: Toxicity liver stage against HepG2, at 10uM
Type: cell-based
Set-up: test concentration 10 uM, cell line HepG2-A16-CD81EGFP
Settings: human, HepG2-A16-CD81EGFP cells; read-out: INHIBITION
Outline: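 Uninfected HepG2-A16-CD81EGFP cells, 3 × 10^3 per well, 1536-well, plated on prespotted compound at 10 μM final, parasite-free screening media added to match infected plates; puromycin 10 μM positive, DMSO 0.5% negative; run in parallel with 48 h PbLuc assay at 37 °C, 5% CO2; viability by CellTiter-Glo luminescence, normalized to controls.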

Structure (SMILES)	cytotoxicity at 10 µM
CS(=O)(=O)c1ccc(Cl)c(NC(=O)NCCC2=CCCCC2)c1	0.0793%
CCC1CN(CC(=O)NCCN2CCCCCC2)c2ccccc2S1 (stereo not given)	-1.14%
O=C(c1cccnc1)N1CCN(c2ccc(-n3cccc3)nn2)CC1	-9.73%
Cc1cnc(N2CCOC3(CCCN(c4ncccn4)C3)C2)nc1 (stereo not given)	9.19%
Cc1cccc(CN2CCC3(CCCN(Cc4cnn(C)c4)C3)C2=O)n1 (stereo not given)	6.02%
O=C(c1ccsc1)N1CCc2c(CN3CCCC3)n[nH]c2C1	5.04%
CC1=N[C@@]2(CC[C@@H]3CN(C(=O)Nc4ccc(F)cc4)C[C@@H]32)C(=O)N1C	8.1%
Cc1occc1C(=O)N1CCC2(CC1)CC(c1cccnc1)C(=O)N2C (stereo not given)	-7.09%
CC(C)NC(=O)N1CCN(S(=O)(=O)C2CC2)CC2(CC(=O)N(C)C2)C1 (stereo not given)	1.11%
Cn1nnc(NCc2ccc(-c3ccc(Br)cc3)o2)n1	-11.1%
COCCC(=O)N1CCC(c2nnc(-c3ccsc3)o2)CC1	9.09%
Cc1ccnc(C2(C)CCCN2S(=O)(=O)c2c(C)noc2C)n1 (stereo not given)	0.795%
Cc1cc(C)n(-c2nc(C(=O)NCCS(=O)(=O)N3CCCCC3)cs2)n1	-10.3%
CS(=O)(=O)N1CC(c2nc(N)ncc2-c2ccc(F)cc2)C1	-3.49%
Cc1cc(=O)[nH]c(=O)n1Cc1ncc(-c2ccccc2C(=O)O)s1	2.71%
COCCC(=O)N1CCC(c2ncncc2-c2ccnc(N)c2)C1 (stereo not given)	-2.68%
c1nc(C2CCCCO2)ncc1CN1CCOCC1 (stereo not given)	-8.45%
CNC(=O)C1(CCCc2ccncc2)CCCN1 (stereo not given)	-6.46%
Cc1ccccc1S(=O)(=O)Cc1nsc(N(C)C)n1	-4.45%
COc1c(C2CCCN2c2ncnc3ccsc23)c(C)nn1C (stereo not given)	18.6%
Cc1cc(C(=O)Nc2cc(C3CC3)n[nH]2)c2c(C)nn(C)c2n1	-2.14%
CC(C)C(NC(=O)Cc1ccccc1)C(=O)NCc1ccc(O)nc1 (stereo not given)	0.833%

Structure (SMILES)	cytotoxicity at 10 µM
CC(C)C(C)N(C(=O)Cn1nc2n(c1=O)CCCCC2)C1CC1 (stereo not given)	-5.77%
c1ccc2nc(N3CCCCC3)c(NCc3nnc4n3CCC4)nc2c1	2.48%
CCOc1ccc(Cl)cc1CCNC(=O)N1CCCC(CO)C1 (stereo not given)	5.46%
CCCc1n[nH]c(C2CN(Cc3ncc[nH]3)CCO2)n1 (stereo not given)	4.69%
CC(C)(C)NC(=O)CNC(=O)c1cccnc1Oc1cccnc1	4.11%
Cc1csc(CN(C)C(=O)Nc2cnn(CC3CCCO3)c2)n1 (stereo not given)	-3.28%
CS(=O)(=O)CCC(=O)NC1CC(c2cccc(Cl)c2)C1 (stereo not given)	1.36%
N#Cc1cccnc1NC1CCN(c2ccccc2OC(F)F)C1=O (stereo not given)	6.37%
CCCN(C(=O)c1csnn1)C1CCCN(Cc2ccccc2)C1 (stereo not given)	-4.38%
N#Cc1cccc(OCCCN2CCN(C(=O)c3ccoc3)CC2)c1	3.57%
CC(C)=CCS(=O)(=O)Cc1nc(C(C)C)no1	10.8%
COC(=O)NCc1ccc(NC(=O)CC2=CCCCC2)cc1	2.97%
CSc1nc(C2CC2)nc(C)c1C(=O)NCc1ncc(C)o1	-3.71%
CNC(=O)CCc1cccc(OC2CCCC2)c1	-0.408%
Cc1cc(C)n(C2CN(c3ncnc4c3CCC4)C2)n1	8.09%
CSc1[nH]c(=O)c(C(=O)N2CCCC2C2CCCC2)cc1C#N (stereo not given)	5.58%
Cc1cc(CNC2(c3ccccc3)CCCCC2)on1	0.643%
Cc1ccc(SC2CCCC2)c(C(=O)NCc2n[nH]c(=O)[nH]2)c1	-38.4%
CC(NCC(=O)NCC(=O)Nc1ccc(F)cc1)c1cccs1 (stereo not given)	6.02%
CCOc1ncccc1CNC(=O)N1CCCC1c1cc(C)no1 (stereo not given)	23.7%
COc1ccc(CC(=O)N2CCCCC2Cn2cccn2)cc1OC (stereo not given)	-12.4%
COc1ccccc1C(O)CNc1nccc(-c2ccc(C)nc2C)n1 (stereo not given)	8.95%

Structure (SMILES)	cytotoxicity at 10 µM
Cc1ccc([C@@H]2CN(S(=O)(=O)c3ccccc3)C[C@H]2N(C)C)cc1	-4.44%
CCc1ncc(-c2cn(CCSc3ncn[nH]3)nn2)cn1	1.41%
CCN1CC2(CCN(CCOc3ccc(F)cc3)CC2)CC1=O	8.12%
CS(=O)(=O)c1ncc(CN2CCCC(C(N)=O)C2)n1CC1CCCCC1 (stereo not given)	-2.35%
CCc1ncc(CN2CCCC3(CCC(=O)N(CCC(C)C)C3)C2)cn1 (stereo not given)	-7.66%
COc1ccc(OC)c2c(C)cc(N(C)CCO)nc12	6.36%
CC(C)OC(=O)N1CCCC2(CCC(=O)N(CCc3c[nH]cn3)C2)C1 (stereo not given)	-3.73%
CC(C)(C)n1cc(C2=CCN(CCN3CCCCCC3)CC2)cn1	-0.481%
Cc1cc(C)nc(N(C)CCN(C)C2CCCC2)n1	-5.88%
Cc1ccncc1-n1cc(CCO)cn1	-2.51%
Cc1ccc(CN2CCNC(=O)C2CC(=O)N2CCSCC2)o1 (stereo not given)	4.48%
Nc1cc(C(=O)NCC2CCN(Cc3ccncc3F)C2)ccn1 (stereo not given)	-24.2%
Cc1ncsc1CCN(C)Cc1cc2n(n1)CCN(Cc1ccco1)C2	-4.93%
Cc1cccc(-n2nc(CC(C)C)nc2CS(C)(=O)=O)c1	1.81%
COc1ccc(CNC(=O)N2CCN(C)[C@@H]3CS(=O)(=O)C[C@@H]32)cc1	8.64%
CN(Cc1noc2c1CCCC2)C(=O)CN1C(=O)CSc2ccccc21	-40.5%
CN(CCN1CCCCCC1)Cc1cnc(N)nc1	0.993%
Cc1cc(N2CCC(C(=O)O)(n3ccc(C(C)(C)C)n3)CC2)nc(N)n1	-5.6%
Cc1csc(CN(C)c2cc(C)nc3c(C)c(C)nn23)n1	-2.96%
CCC(C)N(Cc1cccnc1)C(=O)c1ccc(F)c(O)c1 (stereo not given)	1.87%
CCn1c(C2CCCN(Cc3cccc4cnccc34)C2)nn(C)c1=O (stereo not given)	-6.29%
COc1ccc(Cl)cc1C(=O)N1C[C@@H](NC(=O)N(C)C)[C@H](C(C)C)C1	-1.41%

Structure (SMILES)	cytotoxicity at 10 µM
Cc1nnc(CCNC(=O)c2coc(CN3CCOCC3)c2)s1	-9.21%
CCCc1nnc(N2CCN(c3ccccc3OCC)CC2)o1	3.88%
CCc1cc(N2CCSCC2)n2nc(C)c(C)c2n1	-0.854%
O=C(Cc1cccc(Cl)c1)N[C@@H]1CCNC[C@H]1O	2.28%
COCCNC(=O)CN1CCN(c2nc(C)cs2)CC1	-13.2%
CC(NC(=O)NCCCN1CCCC1)c1nncn1C (stereo not given)	-0.373%
COc1cc(CNCC(O)c2ccc(F)cc2F)cc2c1OCO2 (stereo not given)	-1.37%
CCS(=O)(=O)c1ccccc1N1CCC(NC2CCCC2)CC1	-2.63%
Cc1ccc(NC(=O)C2CSCN2C(=O)c2cccnc2)c(C)c1 (stereo not given)	-1.9%
O=C1C(NCc2nnc3n2CCCC3)CCN1c1ccccc1Cl (stereo not given)	-7.42%
CCc1nc(CNCCn2cc(C)cn2)no1	-4.32%
Cn1cc(C2CCCN2C(=O)CCCOc2ccccc2F)cn1 (stereo not given)	0.2%
Cc1noc(CCCC(=O)N2CCCC2c2ccsc2)n1 (stereo not given)	-3.02%
CS(=O)(=O)NCCN1CCCC1c1noc(C2CC2)n1 (stereo not given)	-23.7%
Cc1n[nH]c(C2CN(Cc3nnc(C4CCC4)o3)CCO2)n1 (stereo not given)	-3.72%
c1ccc(-c2nnc(CN3CCOC(Cn4cccn4)C3)o2)cc1 (stereo not given)	-2.48%
Cc1n[nH]c(C2CN(C(=O)c3cc4c(s3)CCC4)CCO2)n1 (stereo not given)	-5.65%
Cc1nc(C(=O)N2CCCC2c2noc(C)n2)c[nH]1 (stereo not given)	-4.95%
CC(C)c1ccc(S(=O)(=O)N2CSCC2C(=O)NCC(F)(F)F)cc1 (stereo not given)	-13.3%
Fc1ccc(OCCNCCn2cccn2)cc1	-4.17%
CC(C)c1nc(C2CCCN2C(=O)c2ccc(N(C)C)nn2)no1 (stereo not given)	-8.11%
O=C(c1ccc(O)cc1)N1CCN(C(=O)c2ccc3c(c2)COC3)CC1	-9.75%

Structure (SMILES)	cytotoxicity at 10 µM
COc1cccc(OCC(=O)NS(=O)(=O)c2ccc(C)s2)c1	-5.87%
COC(=O)N1CCCC(C(=O)NCc2cc3cccc(OC)c3o2)C1 (stereo not given)	-7.72%
COc1ccc2cc(C(=O)N3CCCCC3Cn3cccn3)[nH]c2c1 (stereo not given)	-9.32%
CCn1cc(NC(=O)C2CCN(Cc3noc(C(C)C)n3)CC2)cn1	0.89%
COc1ccnc(N2CCN(C(=O)NCc3ccc(C)s3)CC2)n1	-2.45%
COCCOc1ccc(NC(=O)N2CCCC2c2cc(C)no2)cn1 (stereo not given)	5.32%
CNC(=O)[C@@H](c1ccccc1F)N1CCC[C@H]1C(=O)NC1CC1	-5.84%
Cn1cc(CN2CCC(F)(F)C3(CCN(c4ccccn4)C3)C2)cn1 (stereo not given)	-0.434%
CN(C)CCOCc1nnc2n1CCN(Cc1ccoc1)CC2	-10.7%
CCS(=O)(=O)N1CCC2(CC1)CC(Oc1ccccn1)CO2 (stereo not given)	-1.58%
O=C(CC1CC1)N1CCN(Cc2cccnc2)c2ncccc2C1	5.15%
CC(C)N1CC[C@H]2[C@H](C[C@@H](Cn3cncn3)N2c2nccs2)C1	4.68%
CC(=O)N1CC[C@H]2[C@H](C[C@@H](CN3CCCC3)N2c2nccs2)C1	1.84%
CN1CCn2c(-c3cnn(C)c3)cnc2C12CCN(CC1CC1)CC2	7.55%
O=C(Cc1ccccc1)N1C[C@@H]2OCCN(CC3CCCO3)[C@@H]2C1 (stereo not given in full)	-3.09%
O=S(=O)(C1CC1)N1C[C@H]2CCC[C@@]2(COc2ccccn2)C1	-3.47%
O=C(N1CCOCC1)[C@@]12CCO[C@@H]1CCN(C1CCCCC1)C2	2.14%
c1cncc(C2COC3(CCN(Cc4cccs4)CC3)C2)c1 (stereo not given)	-0.697%
CCN1CCO[C@@H]2CN(C(=O)COC3CCCC3)C[C@@H]2C1	4.32%
COC(=O)Cn1c(=O)[nH]c2cn(-c3ccc(Cl)cc3)c(=O)n21	23.7%
O=C(Cc1cccnc1)N1C[C@@H]2CC[C@H]1CN(Cc1ccc(F)cc1)C2	4.54%
CN(C)S(=O)(=O)N1C[C@H]2CC[C@@H](C1)N(Cc1ccc(F)c(F)c1)C2	1.05%
